Measurements published in paper PMC11350716 (JACS Au, 2024).

Tests used:
[1] = assay type: in vivo; details: mice, intravenous, 0.02 mg/mouse as ICG, brains harvested after 48 h
In short: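 Mice received the test compound or free ICG alone by intravenous injection. Brains were harvested 48 h later and imaged for near-infrared ICG fluorescence, with instrument sensitivity set to 1,600–3,000 (fluorescence intensity a.u.).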

VIPR2 = details: read-out: antagonist activity IC50; cited from earlier work

| Compound | ICG fluorescence in the brain [1] | IC50 (VIPR2) [nM] |
| --- | --- | --- |
| CC1(C)C(/C=C/C=C/C=C/C=C2\N(CCCCS(=O)(=O)O)c3ccc4ccccc4c3C2(C)C)=[N+](CCCCS(=O)(=O)[O-])c2ccc3ccccc3c21 [ICG, indocyanine green, reference compound] | but not in the brains | – |
| CCCC[C@@H]1NC(=O)[C@H](CCC(=O)O)NC(=O)[C@H](C)NC(=O)[C@H](CC(C)C)NC(=O)[C@H](CCCC)NC(=O)[C@H](Cc2ccc(O)cc2)NC(=O)[C@H](CCCCN)NC(=O)[C@H](Cc2ccc(O)cc2)NC(=O)[C@H]([C@@H](C)O)NC(=O)[C@@H](NC(=O)[C@@H]2CCCN2C(=O)[C@@H](NC(=O)CNC(=O)CCOCCOCCOCCOCCn2nnc3c2-c2ccccc2CN(C(=O)CCNC(=O)CCOCCOCCOCCOCCOCCC(=O)NCCC(=O)N2Cc4ccccc4-c4c(nnn4CCNC(=O)CCCCCN4C(=CC=CC=CC=CC5=[N+](CCCCS(=O)(=O)[O-])c6ccc7ccccc7c6C5(C)C)C(C)(C)c5c4ccc4ccccc54)-c4ccccc42)c2ccccc2-3)[C@@H](C)O)CSSC[C@@H](C(=O)O)NC1=O [ICG-KS-487] | Fluorescence was clearly observed | – |
| Ac-(CPPYLP[KYLC)D]LI-NH2 (bicyclic or more) [KS-133] | – | 25 |
